Results on 4 molecules are retold here after ChEMBL document CHEMBL3526139, “Clinical pharmacokinetics, metabolism, and drug-drug interaction of carfilzomib” (Drug Metab Dispos, 2013).

The nature of data set [1]: Drug excretion in urine of human patient with relapsed and refractory hematological malignancies treated intravenously with carfilzomib on days 1, 2, 8, 9, 15 and 16 of 28-day cycle over 2 to 10 mins by LC-MS/MS analysis. The conditions noted are these: in vivo, iv. In kind it is ADME.
The target in data set [2] is Cytochrome P450 3A (Homo sapiens, UniProt P08684+P20815+Q9HB55+P24462). Description: Inhibition of CYP3A in human liver microsomes treated with […] up to 30 uM by LC-MS/MS analysis. The class given is ADME. Put shortly: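 Metabolites were tested for CYP3A inhibition in HLM at 0.04–30 µM, with or without a 30-min preincubation. Midazolam or testosterone substrate was used with a 5-min reaction and LC-MS/MS read-out.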

Data set [3] has as its system Homo sapiens. The data set is described as follows: Ratio of compound AUC (infinity) to carfilzomib AUC (infinity) in human multiple myeloma patient with normal renal function treated with carfilzomib at 15 mg/m'2, iv on days 1, 2, 8, 9, 15 and 16 of 28-day cycle over 2 to 10 mins by LC-MS/MS analysis. In kind it is ADME, organism-based. Particulars: in vivo; call rule not given here.
Data set [4] concerns Plasma. The data set is described as follows: Drug level in plasma of human patient with relapsed and refractory hematological malignancies treated intravenously with carfilzomib on days 1, 2, 8, 9, 15 and 16 of 28-day cycle over 2 to 10 mins by LC-MS/MS analysis. The class given is ADME. The conditions noted are these: iv.
Data set [5] addresses T1, CYP3A (Homo sapiens, UniProt P08684+P20815+P24462+Q9HB55). Description: Time-dependent inhibition of CYP3A in human liver microsomes preincubated for 30 mins with carfilzomib by LC-MS/MS analysis. The class given is ADME. Particulars: liver microsomes. In a few lines: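 Pooled HLM (16 donors) given carfilzomib 0.01–10 µM in duplicate at 37°C with a 30-min preincubation before probe substrate was added. Substrate was set near Km (testosterone Km 100 µM; midazolam Km 3.8 µM). Protein was 0.1 mg/mL, or 0.05 mg/mL with midazolam. Metabolite formation was read by LC-MS/MS after 5 min and expressed relative to 0.5% acetonitrile controls to give IC50.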

For data set [6], the target named is T1, CYP3A. The data set is described as follows: Inhibition of CYP3A in human liver microsomes treated with carfilzomib by LC-MS/MS analysis. In kind it is ADME.
The nature of data set [7]: Half life in solid tumor patient at 2 mg, po administered as single dose followed by co-treatment with 27 mg/m2, iv carfilzomib over 2 to 10 mins on days 1, 2, 8, 9, 15 and 16 of single 28-day cycle measured on day 1. Particulars: human, in vivo.
A short description of data set [8]: clinical. The conditions noted are these: human, in vivo, po.
A short description of data set [9]: clinical. Particulars: human, plasma, po.
The nature of data set [10]: clinical. The conditions noted are these: human, plasma, po, 2 mg.
A short description of data set [11]: clinical. The conditions noted are these: human, plasma, po. This is another data set of the same source.
Data set [12] is described as follows: clinical. The conditions noted are these: human, plasma, po. The source holds these as a separate data set.
A short description of data set [13]: clinical. The conditions noted are these: human, in vivo, po. This is another data set of the same source.
A short description of data set [14]: Tmax in solid tumor patient at 2 mg, po administered as single dose followed by co-treatment with 27 mg/m2, iv carfilzomib over 2 to 10 mins on days 1, 2, 8, 9, 15 and 16 of single 28-day cycle measured on day 1. The conditions noted are these: human, in vivo. In kind it is ADME, organism-based. In a few lines: (§1)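 Oral midazolam 2 mg single dose on Day -7, then 2 mg given immediately after IV carfilzomib (27 mg/m2, 2–10 min infusion) on Days 1 and 16. Plasma sampled pre-dose and 5, 10, 30 min, 1–24 h post-midazolam. Midazolam measured by liquid-liquid extraction (methyl tert-butyl ether) and LC-MS/MS, range 0.100–100 ng/mL, d4-midazolam internal standard. Tmax derived noncompartmentally.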

Data set [15] is described as follows: Tmax in solid tumor patient at 2 mg, po administered as single dose followed by co-treatment with 27 mg/m2, iv carfilzomib over 2 to 10 mins on days 1, 2, 8, 9, 15 and 16 of single 28-day cycle measured on day 16. The class given is ADME, organism-based. Particulars: human, in vivo. Put shortly:
as §1

Data set [16] in a line: AUC(last) in solid tumor patient at 2 mg, po administered as single dose measured on day 7. The conditions noted are these: human, plasma.
A short description of data set [17]: clinical. Particulars: human, plasma, po. This is another data set of the same source.
A short description of data set [18]: AUC(infinity) in solid tumor patient at 2 mg, po administered as single dose measured on day 7. The conditions noted are these: human, plasma.
Data set [19] can be described thus: clinical. The conditions noted are these: human, plasma, po. The source holds these as a separate data set.
A short description of data set [20]: clinical. Particulars: human, in vivo, po. The source holds these as a separate data set.
A short description of data set [21]: clinical. The conditions noted are these: human, plasma, po. This is another data set of the same source.

Each structure is given as a SMILES string.

With `O=C(CN1CCOCC1)NC(CCc1ccccc1)C(=O)O` (stereo not drawn), the Drug excretion result in data set [1] is reported as “metabolite_detected”. Moreover, the “inhibition (INH)” value in data set [2] is given as “Not Active”. Further, in [3], the Ratio came out at 1.2. Moreover, in data set [4], the Drug metabolism result is “metabolite_detected”.

For the molecule `CC(C)CC(NC(=O)C(CCc1ccccc1)NC(=O)CN1CCOCC1)C(=O)O` (stereo not drawn), the Drug excretion result in [1] is recorded as “metabolite_detected”. In addition, the “inhibition (INH)” value in data set [2] is “Not Active”. In addition, the Ratio in data set [3] was determined as 0.11. Also, the Drug metabolism entry in data set [4] is reported as “metabolite_detected”.

On to `CC(C)CC(NC(=O)C(CCc1ccccc1)NC(=O)CN1CCOCC1)C(=O)NC(Cc1ccccc1)C(=O)NC(CC(C)C)C(=O)C(C)(O)CO` (stereo not drawn), for which, in data set [1], the Drug excretion result is on record as “metabolite_detected”. Also, the IC50 at 30 min in data set [5] was 1800 nM. In addition, the Ratio in [3] stood at 0.28. In data set [6], this molecule registered an IC50 above 30000 nM. Besides, the Drug metabolism result in data set [4] is “metabolite_detected”.

With `Cc1ncc2n1-c1ccc(Cl)cc1C(c1ccccc1F)=NC2` [MIDAZOLAM], the half-life in [7] was 6.3 h; in data set [8], 5.5 h. For the same molecule, the AUC(0-inf) worked out at 59.9 ng·h/mL in data set [9], 51.5 ng·h/mL in [17] and 54.3 ng·h/mL in data set [18]. For the same molecule, the AUC(0-t) at 12 h in [10] worked out at 42.5 ng·h/mL. Also, the AUC(0-t) in data set [11] is 48.4 ng·h/mL; in data set [12], 40.3 ng·h/mL; in [16], 49.8 ng·h/mL; in data set [19], 47.3 ng·h/mL; in data set [21], 48.4 ng·h/mL. Besides, the Cmax came out at 15.7 ng/mL in [13] and 16 ng/mL in [20]. Also, the values for the Tmax in [14] and in data set [15] were 0.7 h and 0.8 h, respectively.
